High-throughput results from PubChem BioAssay.
NR1D1 modulator – modulates human Rev-erb alpha binding to DNA | P20393 | Rev-erbα–FITC-DNA binding, fluorescence polarization, 90 min | activity, % at 10 µM | actives 0.79% (n = 370,000) | AID 1259318;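 active means activity above about 14%, limit read from the data; passing the limit was not always enough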
NR2E3 ag-1 – human photoreceptor-specific nuclear receptor agonism; Q9Y5X4; CHO-S Gal4-NCOR/VP16-NR2E3 two-hybrid, luciferase; inhibition of corepressor binding, % at 3.98 µM; actives 0.35% (n = 360,000); AID 602229;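 active means inhibition above the mean of all tested compounds plus 3 SD, cut at about 70% in these data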;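 further: higher means lower luciferase signal from less NR2E3 corepressor binding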
Target sequence (Q9Y5X4 whole entry, looked up, the tested form may be a part): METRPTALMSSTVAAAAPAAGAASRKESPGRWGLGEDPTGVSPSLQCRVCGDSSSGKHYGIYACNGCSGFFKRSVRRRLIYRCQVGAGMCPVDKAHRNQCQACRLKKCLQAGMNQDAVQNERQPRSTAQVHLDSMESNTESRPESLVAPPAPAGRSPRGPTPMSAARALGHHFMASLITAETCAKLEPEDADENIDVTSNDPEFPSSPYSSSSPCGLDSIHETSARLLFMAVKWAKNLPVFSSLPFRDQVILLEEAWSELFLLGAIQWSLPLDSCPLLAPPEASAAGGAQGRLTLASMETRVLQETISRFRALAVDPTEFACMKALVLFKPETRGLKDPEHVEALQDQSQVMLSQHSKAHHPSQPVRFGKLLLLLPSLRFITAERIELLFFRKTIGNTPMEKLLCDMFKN
NR2E3 ag-2 – NR2E3 (human) agonism; inhibition of corepressor binding, % at 4.78 µM; Q9Y5X4; GST-NR2E3/biotin-RetCOR TR-FRET, 1536-well; AID 2300; actives 0.12% (n = 320,000);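 active means percent inhibition above the cutoff of mean plus 3 SD of all tested compounds, set per screening campaign, cut at about 20% in these data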
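System: GST-tagged NR2E3 plus biotinylated RetCOR corepressor; Amount: 1.35 nM GST-tagged NR2E3 final; Dosing: single nominal compound dose of 4.8 µM; Schedule: 5 h incubation at 4 °C; Technique: TR-FRET with europium anti-GST and streptavidin-D2, 340 nm excitation; Controls: biotin wells as high control, 0.6% DMSO wells as low control.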
PG9 Ab binder – binds the HIV-1 gp120 antibody PG9; TR-FRET gp120-PG9 antibody binding; actives 0.43% (n = 360,000); inhibition, % at 6.7 µM; in the data active means inhibition above about 8.5%
NR2E3 ag confirm – NR2E3 agonism confirmed in two-hybrid assay | shares compounds with NR2E3 ag-1 | CHO-S mammalian two-hybrid NR2E3-NCOR, luciferase luminescence | inhibition, % at 3.98 µM | actives 51% (n = 2,300);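 active means average inhibition above a cutoff equal to the mean inhibition of all tested compounds plus one SD, cut at about 70% in these data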
GAL4-VP16 luc – counter-screen for NR2E3 agonists: GAL4-VP16 reporter inhibitors; shares compounds with NR2E3 ag-1; actives 29% (n = 2,300); CHO-S GAL4-VP16 luciferase reporter, luminescence; inhibition, % at 3.98 µM;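 active means mean inhibition above a cutoff equal to the average over all tested compounds plus one standard deviation, cut at about 70% in these data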;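 further: luciferase from a UAS reporter driven by GAL4-VP16 transactivation; higher means less reporter light so more repression of VP16 activity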
Hits are given with their value; . = inactive; / = no result given. This is a sample that favours compounds with a hit; in the whole collection about 1.5% have one here.

SMILES | NR1D1 modulator | NR2E3 ag-1 | NR2E3 ag-2 | PG9 Ab binder | NR2E3 ag confirm | GAL4-VP16 luc
CN(CCOc1ccc(Cl)cc1)C(=O)c1cccc(S(=O)(=O)N2CCN(Cc3ccccc3)CC2)c1 | . | 83.6 | / | . | 92.1 | 73.9
O=c1[nH]c(SCCOc2cccc3ccccc23)nc2ccccc12 | . | . | . | . | / | /
Oc1ccccc1N=Cc1ccc[nH]1 | . | . | . | . | . | .
Cc1ccsc1-c1nc(CSCC(=O)N2CCN(c3ccccc3)CC2)c(C)o1 | . | . | . | . | . | .
COC(=O)[C@]12C[C@H](CC(=O)N3CCCCC3)C(=O)N(Cc3ccco3)C1=C[C@H](COCc1ccccc1)O[C@@H]2C | . | / | / | / | / | /
Cc1ccc(NC(=O)C2(C)CCN2C(=O)Cc2ccc(-c3ccccc3)cc2)cc1 (stereo not given) | . | . | / | . | 88 | .
CCN(C(=O)COC(=O)/C(C#N)=C/c1ccc(N(C)C)cc1)C1CCS(=O)(=O)C1 (stereo not given) | . | . | / | . | / | /
O=C(CNC(=O)c1cc(=O)[nH]c2ccc(S(=O)(=O)N3CCOCC3)cc12)Nc1ccc(F)c(F)c1 | . | . | / | . | / | /
C[C@H]1CCC/C=C/[C@@H]2C[C@H](O)C[C@H]2[C@H](O)[C@H](S(=O)c2ccc(O)cc2)CC(=O)O1 (stereo not given in full) | . | 78 | / | . | 91 | .
CC(=O)c1ccc(OCc2cc(C(=O)N3CCC(c4ccncc4)CC3)no2)cc1 | . | 90 | . | . | 71 | 74
CC(=O)N1CCc2cc(S(=O)(=O)N3CCc4ccccc43)ccc21 | . | 73.7 | . | . | . | .
COc1ccc(CCOC(=O)c2ccc(N)c([N+](=O)[O-])c2)cc1 | . | . | . | . | . | .
c1ccc2nc(-c3ccncc3)ccc2c1 | . | . | . | . | / | /
CCN1CCN(Cc2ccc(NC(=O)c3ccc(C)c(NC(=O)c4ccno4)c3)cc2C(F)(F)F)CC1 | . | . | . | . | . | .
COc1ccc(/C=C2\CC3(OC(=O)c4ccco4)CCCN2C3)cc1 (stereo not given) | . | / | / | / | / | /
O=C(Nc1ccccc1)c1sc(Cl)nc1-c1ccccc1 | . | . | . | . | / | /
O=C(CSc1nc2ncc(Br)cc2[nH]1)Nc1ccccc1-c1ccccc1 | . | . | . | . | / | /
Cc1cc(/C=N/n2cnnc2)c(C)n1-c1ccc(OCc2ccccc2F)cc1 | . | . | . | . | 95.5 | 79.2
CN1CCN(C(=O)c2cccc(-c3cnc4cnc(-c5ccccc5Oc5ccccc5)cn34)c2)CC1 | . | . | / | . | 70.5 | .
COc1ccc(-c2cc(C(=O)Nc3cc(C)on3)no2)cc1 | . | / | . | . | / | /
O=[N+]([O-])c1ccc2c(c1)/C(=N\O)c1ccccc1-2 | . | . | . | . | / | /
S=C1NCCc2ccc(Cl)cc2C1c1ccccc1 (stereo not given) | . | . | . | . | . | .
CC(=NNC(=S)Nc1ccccc1)c1ccccn1 | . | 84.9 | / | . | . | .
O=C(c1ccc(Cl)cc1)C1CCN(c2ncnc3sccc23)CC1 | . | / | / | / | / | /
CC(=NNC(=S)N1CCCCC1)c1ccccn1 | . | 84.5 | / | . | . | .
SMILES | NR1D1 modulator | NR2E3 ag-1 | NR2E3 ag-2 | PG9 Ab binder | NR2E3 ag confirm | GAL4-VP16 luc
O=C(NCCO)[C@H](Cc1ccccc1)NC1(C(=O)NCCc2c[nH]c3ccccc23)CCCCC1 | . | / | / | / | / | /
CC(=O)/C(N=Nc1ccc2c(c1)OCO2)=C(\C)O | . | . | . | . | / | /
CC12CCC(O)CC1=CCC1C2CCC2(C)C(c3ccn[nH]3)CCC12 (stereo not given) | . | 82.0 | / | . | . | .
C[C@H](O)[C@@H]1CN2CCc3ccc(N4CCOCC4)cc3[C@@H]2C[C@@H]1N(C)C(=S)NCCc1ccccc1 | . | / | / | / | / | /
Cc1ccc(NC(=O)Cc2nn(C)c(=O)c3ccccc23)cc1F | . | . | . | . | 90.2 | 75.0
O=C(NC(=S)/C(=C1\CCCCCN1)[N+](=O)[O-])c1ccccc1 | / | . | / | / | . | .
COc1ccc(Cn2c(NC(=O)c3ccccc3)nc(Cc3ccccc3)c2-c2ccccc2)cc1 | . | / | / | / | / | /
Cc1ccc(S(=O)(=O)/N=C2\C=C(Nc3ccc(O)cc3)C(=O)c3ccccc32)cc1 | / | 101.8 | / | / | 99.9 | 99.3
O=C(CNS(=O)(=O)c1cccs1)N1CCN(c2ncccn2)CC1 | . | / | / | / | / | /
Nn1c(SCc2ccc([N+](=O)[O-])cc2)nnc1-c1cc(-c2ccccc2)n[nH]1 | . | / | / | / | / | /
COc1ccccc1C(=O)N1CCCC(c2nc(-c3cccs3)no2)C1 (stereo not given) | . | / | / | / | / | /
NNc1nnc2c3cc(F)ccc3n(Cc3ccccc3)c2n1 | . | . | . | . | / | /
c1ccc(-c2c[nH]c3ccc(OCCN4CCOCC4)c(-c4ccccc4)c23)cc1 | . | / | / | / | / | /
COc1cc(N(C)C)ccc1C=c1c2ccccc2n2c1cc(-c1ccccc1)[n+]2C | . | 87 | / | . | 91 | .
CCCS(=O)(=O)Nc1cccc(-c2nc3cccnc3s2)c1 | . | . | . | . | / | /
CC(C)(C)c1ccc(-n2ncc3c2CCCC3NC(=O)C2(C(N)=O)CC2)cc1 (stereo not given) | . | 100 | . | . | 92 | 81
CN1CCN(S(=O)(=O)c2ccc3c(c2)OCCO3)CC1 | . | . | . | . | / | /
NC(=O)c1nn(-c2ccccc2)nc1NC(=O)CN1CCCC1 | . | . | . | . | / | /
COC(=O)[C@]12C[C@H](CC(=O)NCC3CCCCC3)C(=O)N(Cc3ccccc3)C1=C[C@H](C1CCCC1)O[C@@H]2C | . | / | / | . | / | /
CC(=NNC(=S)Nc1ccccc1Cl)c1ccccn1 | . | 85.7 | / | . | . | .
CC(=O)Nc1c(Br)cc2c(c1Br)Cc1cc([N+](=O)[O-])ccc1-2 | . | . | / | . | / | /
CNC(=O)c1cc(S(=O)(=O)NCc2ccncc2)ccc1OC | . | . | . | . | / | /
COC(=O)[C@]12C[C@H](CC(=O)NCCc3ccccc3OC)C(=O)N(Cc3ccco3)C1=C[C@H](C(C)(C)C)O[C@@H]2C | . | / | / | / | / | /
Fc1ccc2[nH]c3c(N4CCc5ccccc5C4)ncnc3c2c1 | . | 73 | . | . | 94 | 87
COC1C=CC=C(C)C(=O)NC2=CC(=O)C(N)=C(CC(C)CC(OC)C(O)C(C)C=C(C)C1OC(N)=O)C2=O (stereo not given) | . | 90.7 | / | . | 97.3 | .
SMILES | NR1D1 modulator | NR2E3 ag-1 | NR2E3 ag-2 | PG9 Ab binder | NR2E3 ag confirm | GAL4-VP16 luc
C=CS(=O)(=O)N(Cc1ccc(Cl)c(Cl)c1)C[C@@H](O)CO | / | . | / | / | . | .
O=C1NC[C@H](c2ccccc2)OC(=O)[C@@H](Cc2ccc(F)cc2)CC/C=C/C[C@H]1CC(=O)N(CCO)Cc1ccccc1 | . | . | / | . | . | .
CN(Cc1ccccc1)S(=O)(=O)c1cccc(C(=O)OCc2ccc(C(F)(F)F)cc2)c1 | . | / | / | / | / | /
N#C/C(=C/c1ccc(Sc2nc3ccccc3[nH]2)o1)c1ccccc1F | . | . | . | . | 78 | .
O=C(Oc1ccc([N+](=O)[O-])cc1)O[C@H]1CC[C@@]23CCCN2C(=O)CCC[C@H]3C1 | . | / | / | / | / | /
COCC#Cc1ccc(CC[C@H]2O[C@H]3CC[C@H](CO)O[C@H]3C[C@H]2n2cc(C(C)(C)O)nn2)cc1 | . | / | / | / | / | /
